In the library only some 2.6% were active in any assay of this set; here they are far more common.
Vif imaging = HIV Vif self-association inhibitors, primary screen, imaging, HEK293T, single point | inhibition, % at 7.49 µM | HEK293T cells, Vif self-association by quenched fluorescence, 24 h | 340,000 compounds, 0.35% hits; in the data active = inhibition above about 50%, passing the limit was not always enough; inconclusive = no clear call, values can overlap the other calls; inactive = below about 31%
Ecoli rRNA inh = reduced GFP signal of wild-type E. coli, primary screen, bacterial rRNA inhibitor project, GFP/RFP fluorescence, OD600, single point; E. coli WT GFP vs humanized-ribosome RFP mutants, 24 h; active compounds read low; DMSO median 0, no signal -100; GFP signal change (wild-type ribosome), % (test concentration not listed); 350,000 compounds, 1.6% hits; AID 720706, 2013;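 active = significant combined selectivity score with lowered wild-type GFP, culture density cut under 30%, mutant RFP and density less affected; inactive = any of these conditions unmet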
HIV Env fusion = inhibitors of HIV-1 Env-driven cell-cell fusion, primary screen, HeLa-JRFL effector, CEM21 target cells, luciferase; 360,000 compounds, 1.1% hits; inhibition, % at 12.3 µM; AID 651610, 2012;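 active = mean replicate inhibition score of at least 50 and every replicate individually at or above 50; inconclusive = only one of the two criteria met; inactive = mean below 50 and not all replicates reaching 50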;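 also: 0% = plate neutral controls and 100% = maraviroc near 300 nM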
S100A4 MyoIIA = inhibitors of S100A4-myosin IIA peptide binding, primary screen, biochemical, fluorescence polarization, TAMRA-MyoIIA peptide; Protein S100-A4 (Homo sapiens), P26447; inhibition, % at 10.7 µM; 360,000 compounds, 0.14% hits; AID 652163, 2013;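 active = mean inhibition of at least 70% across replicates, with every replicate also reaching that level; inconclusive = mean inhibition reaches 70% but some replicates fall short; inactive = mean inhibition below 70%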
Target sequence (P26447 whole entry, looked up): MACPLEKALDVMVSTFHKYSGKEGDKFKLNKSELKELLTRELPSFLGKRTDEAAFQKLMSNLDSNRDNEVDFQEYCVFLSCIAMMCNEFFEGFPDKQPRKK
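Compound dosing: one dose per compound; test system: human S100A4 monomer with TAMRA-labelled myosin IIA peptide; probe or stimulus: TAMRA-labelled myosin IIA heavy-chain peptide probe, 5 nM; medium: HEPES buffer with Ca2+, pH 7.2; schedule: 5 min incubation before reading; benchmarks: neutral control DMSO, positive control TFP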
FN deposit inh = inhibitors of fibronectin matrix deposition, primary screen, AH1F cells, Alexa488-fibronectin fluorescence, plate reader; AH1F fibroblasts, overnight; inhibition, % at 12.6 µM; 350,000 compounds, 0.086% hits;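 active = mean inhibition across replicates of 30% or more, regardless of how many single replicates reach that level; inconclusive = mean under 30% yet at least half of replicates reach 30%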;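 also: positive control wells lacked labelled fibronectin entirely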
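Assay system: AH1F fibroblasts assembling fluorescent fibronectin matrix; Amount: 10000 AH1F cells per well; Buffer or medium: DMEM, 2% serum; Probe or stimulus: Alexa488-fibronectin, 24 nM final in well; Doses: single compound dose, delivered by pin transfer; Incubation: 1 h adhesion, overnight exposure; Measured by: fluorescence 485/525 nm; Read-out: fibronectin deposition inhibition.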
miR-122 sensor = miR-122 Renilla sensor signal increase in Huh7, primary screen, miR-122 inhibitor project, cell-based, single point, plate reader; Huh7 miR-122 Renilla luciferase sensor, 48 h; neutral wells = 0, positive control = 100; 340,000 compounds, 0.3% hits; AID 602342, 2012; activation (reporter increase), % at 12.5 µM;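 active = mean replicate activation score at least 90 and every replicate individually at or above 90; inconclusive = only one of the two criteria met; inactive = neither criterion met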;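 also: higher luciferase means less miR-122 activity so hits act as miR-122 inhibitors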
* marks the source's active call; other numbers are inactive results; [ ] = remark or other dose.

Results for O=S(=O)(NC1CCCC1)c1ccc(S(=O)(=O)N(Cc2cccs2)CC2CCCO2)cc1 (stereo not given) ?
Vif imaging: -3.2; Ecoli rRNA inh: -29.5*; S100A4 MyoIIA: -3.6; miR-122 sensor: 52.5

Results for CCC1(CC)NC(=O)N(CC(=O)Nc2ccc(OCc3ccccc3)cc2)C1=O ?
Vif imaging: 54.9*; Ecoli rRNA inh: 0.9; HIV Env fusion: -1.3; S100A4 MyoIIA: 19.4; FN deposit inh: -5.4; miR-122 sensor: 0.0

What do the screens show for `Cc1ccc(S(=O)(=O)N2CC(O)CC2C(=O)NCc2ccc3c(c2)OCO3)cc1` (stereo not given)?
Vif imaging: 14.2; Ecoli rRNA inh: 7.6; HIV Env fusion: -29.4; S100A4 MyoIIA: 8.3; FN deposit inh: 1.2; miR-122 sensor: -2.3

How did Nc1[nH]c(C(=O)c2ccccc2)c(-c2ccc(F)cc2)c1C(=O)NCc1ccccc1 do in these assays?
Ecoli rRNA inh: 3.2; HIV Env fusion: -60.3; S100A4 MyoIIA: -1.8; FN deposit inh: 5.1

How did CCc1ccc(NC(=O)N(CCCN2CCOCC2)C(C)c2cc3cccc(OC)c3o2)cc1 (stereo not given) do in these assays?
Vif imaging: 9.2; Ecoli rRNA inh: -21.5*; S100A4 MyoIIA: -0.7

Results for COCC(=O)Nc1ccc2c(c1)[C@@H]1C[C@@H](CC(=O)N3CCCCC3)O[C@@H](CO)[C@@H]1O2 ?
Ecoli rRNA inh: 0.1; HIV Env fusion: 3.3[16.7 µM]; FN deposit inh: 0.7; miR-122 sensor: 0.7[16.7 µM]

How did COc1ccc(/C=C/C(=O)NCCCNC(=O)/C=C/c2ccc(OC)c(OC)c2)cc1OC do in these assays?
Vif imaging: 6.1; Ecoli rRNA inh: -11.4; HIV Env fusion: -2.0; S100A4 MyoIIA: 0.3; FN deposit inh: -9.8; miR-122 sensor: -1.6

What do the screens show for `COc1ccc(NC(=O)COC(=O)C2CCN(C(=O)c3ccc(Cl)cc3)CC2)c([N+](=O)[O-])c1`?
Vif imaging: inconclusive; Ecoli rRNA inh: -7.0; HIV Env fusion: 6.2; S100A4 MyoIIA: 5.4; FN deposit inh: 1.5; miR-122 sensor: -11.3

What do the screens show for `O=C(N[C@H]1CC[C@@H](CC(=O)N2CCCCC2)O[C@@H]1CO)c1ccc2c(c1)OCO2`?
Ecoli rRNA inh: 2.6; HIV Env fusion: 2.9[16.7 µM]; S100A4 MyoIIA: -8.3

Results for O=C(Nc1ccc(NC(=O)c2cccs2)c(Cl)c1)c1ccco1 ?
Vif imaging: 0.9; Ecoli rRNA inh: -27.1*; HIV Env fusion: -10.5; S100A4 MyoIIA: -9.7; FN deposit inh: 4.2

Results for Cc1cc(C)c(O)c(-c2cc(C(=O)NCCc3ccc(S(N)(=O)=O)cc3)[nH]n2)c1 ?
Vif imaging: 0.0; Ecoli rRNA inh: -33.3*; HIV Env fusion: 5.5; S100A4 MyoIIA: -6.5; FN deposit inh: 8.4; miR-122 sensor: 2.9

Results for Cc1noc(C)c1NC(=O)N(C)C[C@@H]1Oc2ccc(NC(=O)c3ccncc3)cc2CC(=O)N([C@@H](C)CO)C[C@H]1C ?
Ecoli rRNA inh: 8.1; HIV Env fusion: -2.0[16.7 µM]; S100A4 MyoIIA: 18.5; FN deposit inh: 0.2; miR-122 sensor: 5.8[16.7 µM]

Results for COCC(=O)N[C@@H]1CC[C@@H](CC(=O)N2CCCCC2)O[C@H]1CO ?
Ecoli rRNA inh: 1.9; HIV Env fusion: -4.3[16.7 µM]; S100A4 MyoIIA: 3.8; FN deposit inh: -4.0; miR-122 sensor: -4.6[16.7 µM]

Results for CNc1c(N)c(=O)oc2ccccc12 ?
Vif imaging: 9.7; Ecoli rRNA inh: 10.5; HIV Env fusion: -2.4; S100A4 MyoIIA: -1.6; FN deposit inh: 8.4; miR-122 sensor: -1.5

Results for COc1ccc(N2CCN(C(c3cc4cc(C)ccc4[nH]c3=O)c3nnnn3Cc3ccccc3)CC2)cc1 (stereo not given) ?
Vif imaging: -3.3; HIV Env fusion: -208.3; miR-122 sensor: 2.6

What do the screens show for `Cc1ccccc1-c1ccc([C@H]2[C@H](CO)N3C(=O)CN(C(=O)Cc4ccccn4)C[C@@H]23)cc1`?
Ecoli rRNA inh: -2.5; S100A4 MyoIIA: 8.6

What do the screens show for `CC1(C(=O)Nc2cccc(OC(F)(F)F)c2)Cc2c(-c3ccc4c(c3)OCO4)ccnc2O1` (stereo not given)?
Vif imaging: -10.4; Ecoli rRNA inh: 0.6; HIV Env fusion: 19.9; S100A4 MyoIIA: -1.1; FN deposit inh: 33.8*; miR-122 sensor: 12.0

What do the screens show for `Cc1nc(-c2ccccn2)nc(SCC(=O)N2CCOCC2)c1Cl`?
Vif imaging: -5.9; HIV Env fusion: -4.4; S100A4 MyoIIA: -6.5; FN deposit inh: 2.9; miR-122 sensor: -1.0

Results for Cc1cc(C)cc(NS(=O)(=O)c2ccc(-c3cnc(C4CC4)o3)cc2)c1 ?
Vif imaging: -11.6; Ecoli rRNA inh: 5.9; HIV Env fusion: -33.4; S100A4 MyoIIA: -0.9; FN deposit inh: -18.5; miR-122 sensor: 375.1*

Results for C[C@H](CO)N1C[C@H](C)[C@H](CN(C)C(=O)NC2CCCC2)Oc2cc(C#Cc3ccc(F)cc3)ccc2S1(=O)=O ?
Ecoli rRNA inh: -4.7; HIV Env fusion: 63.3*[16.7 µM]; S100A4 MyoIIA: -22.0; FN deposit inh: -3.1; miR-122 sensor: 5.7[16.7 µM]

What do the screens show for `CCN(CC)S(=O)(=O)c1cccc(C(=O)Nc2nc3cc4c(cc3s2)OCCO4)c1`?
Vif imaging: -11.2; Ecoli rRNA inh: -7.6; HIV Env fusion: 61.7*; S100A4 MyoIIA: 3.9; miR-122 sensor: -2.3

What do the screens show for `Cc1c(Cl)cccc1NC(=O)N1CCCN(c2nc(-c3ccccc3)ns2)CC1`?
Vif imaging: -32.6; Ecoli rRNA inh: -29.9; HIV Env fusion: 55.1*; S100A4 MyoIIA: -1.5; FN deposit inh: 10.0; miR-122 sensor: -10.7

How did Cc1ccc(OC(C)C(=O)Nc2ccncc2)cc1 (stereo not given) do in these assays?
Vif imaging: -1.3; Ecoli rRNA inh: 3.8; HIV Env fusion: 18.2; S100A4 MyoIIA: -7.3; FN deposit inh: 9.8; miR-122 sensor: -5.3

What do the screens show for `Cn1c(N)c(C(=O)COC(=O)CSc2ccccc2)c(=O)n(C)c1=O`?
Vif imaging: 0.3; Ecoli rRNA inh: -17.6*; HIV Env fusion: 0.9; S100A4 MyoIIA: 0.8; FN deposit inh: 3.1

What do the screens show for `CCc1ccc(NC(=S)Nc2ccc3cn[nH]c3c2)cc1`?
Vif imaging: 11.0; Ecoli rRNA inh: -21.3*; S100A4 MyoIIA: -1.3; FN deposit inh: -2.0

What do the screens show for `C[C@H]1CN([C@@H](C)CO)C(=O)c2cccc(NC(=O)c3cnccn3)c2O[C@@H]1CN(C)C(=O)Nc1ccccc1`?
Ecoli rRNA inh: 3.9; S100A4 MyoIIA: 5.9; miR-122 sensor: -2.8[16.7 µM]
